The record followed here is PubChem BioAssay AID1296 (Columbia University Molecular Screening Center, 2008).

Each structure is given as a SMILES string. In all, about 130,000 compounds went through this assay and about 1,000 (0.77%) were called active. Not shown: some 1% with an inconclusive outcome. This is one part of a sample in which actives are shown more often than they occur.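 The calls were made as follows: active = activation at 2 µM above a set limit, confirmed on inspection of the cell images; inconclusive = above the set limit but not confirmed on image inspection; inactive = the rest.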

A short description of this test: activators of insulin promoter-driven GFP, primary screen, imaging, TRM-6 cells, eGFP reporter, cell count (AID 1296).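 As to activation: share of cells whose green reporter signal exceeds an intensity cutoff.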 The following applies: at 2 µM; activation: stronger effect = higher value, plate-scaled: unstimulated 0, stimulated control 100; normalized cell count: measured here: cell count (toxicity). A digest of the protocol: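 System: human fetal islet-derived TRM-6 cells with tamoxifen-inducible insulin promoter–eGFP reporter; input: seeding density of 1,000 cells per well; buffer or medium: Low-glucose (5.5 mM) medium with tamoxifen; incubation: compound exposure 48 h, 37 °C; measured by: high-content imaging of fixed cells with Hoechst nuclear stain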
With `C=CCN(c1ccc(C(=O)Nc2cc(C)cc(C)c2)cc1)S(C)(=O)=O`, the activation was 8.11% (inactive) and the normalized cell count stood at 119%.
For the compound `N#C/C(=C\c1ccc(N2CCOCC2)o1)C(=O)N1CCOCC1`, the activation was 7.41% (inactive) and the normalized cell count amounted to 99.1%.
On to `O=C(CN(c1cccc(Cl)c1)S(=O)(=O)c1ccccc1)NN=C1CCCC1`, for which the activation was -5.88% (inactive) and the normalized cell count is 82.1%.
As to `COc1ccc(C(=O)N/N=c2\oc3ccccc3cc2C(N)=O)cc1`, the activation was 0% (inactive) and the normalized cell count stood at 70.8%.
The matching figures for `O=C(Nc1ccc(S(=O)(=O)N2CCc3ccccc3C2)cc1)c1ccccc1`: 407% (active) and 116%.
Consider `CCN(CC)S(=O)(=O)c1cc(C(=O)Nc2ccccn2)ccc1C`, for which the activation is 309% (inactive) and the normalized cell count is 42.6%.
On the same counts, the results for `COc1ccc(CC(=O)NCc2nnc(SCC(=O)Nc3nccs3)n2C)cc1` are 330% (active) and 83.7%.
The matching figures for `COCCn1c(SCC(=O)Nc2ccc3c(c2)CCC3)nc2ccccc2c1=O`: 1.3% (inactive) and 117%.
Turning to `Cc1ccsc1C1C(C#N)=C(N)OC2=C1C(=O)CC(C)(C)C2` (stereo unspecified), the activation was 0% (inactive) and the normalized cell count came to 62.4%.
For the compound `CN(c1ccc(OCC(=O)OCC(=O)Nc2cccc([N+](=O)[O-])c2)cc1)S(=O)(=O)c1ccc(F)cc1`, the activation is -8.57% (inactive) and the normalized cell count worked out at 119%.
Take `COc1ccc(N2CCN(C(=O)COc3ccc4c(C)cc(=O)oc4c3)CC2)cc1`: the activation was -8.33% (inactive) and the normalized cell count stood at 132%.
For `Cc1ccc(/C=N/NC(=O)Cn2ccc(C(F)(F)F)n2)o1`, the activation was 8.33% (inactive) and the normalized cell count is 128%.
Take `CCC(C)(C(=O)NC1CCCCC1)N(C)C(=O)c1ccc2c(c1)OCO2` (stereo unspecified): the activation is 8.57% (inactive) and the normalized cell count is 95.1%.
Consider `O=C(CSc1nnc(Cn2cnc3ccccc32)o1)c1ccccc1`, for which the activation was 0% (inactive) and the normalized cell count is 112%.
The matching figures for `Cc1ccccc1OCCOc1ccc([N+](=O)[O-])cc1/C=N/n1cnnc1`: 107% (inactive) and 5.92%.
As for `CC(C)NC(=O)C(=O)N/N=C/c1ccco1`, the activation is 0% (inactive) and the normalized cell count stood at 130%.
On to `COC(=O)c1ccccc1NC(=S)NC(=O)c1ccccc1F`, for which the activation was 0% (inactive) and the normalized cell count was determined as 112%.
As for `CC(C)CCC(C)NC(=O)c1ccc2nccnc2c1` (stereo unspecified), the activation was 6.67% (inactive) and the normalized cell count stood at 43.3%.
On the same counts, the results for `Cc1cc(=O)oc(C)c1C(=O)N1CCCCC1` are 5.26% (inactive) and 82.9%.
On the same counts, the results for `O=C(CN1C(=O)NC2(CCCCC2)C1=O)NCCC1=CCCCC1` are -3.7% (inactive) and 86.8%.
The matching figures for `COc1cc(NC(=O)CSc2nnc3ccc(-c4ccncc4)nn23)cc(OC)c1`: -5.26% (inactive) and 108%.
With `Cc1c(C(=O)N2CCOCC2)[nH]c2ccc(OCc3ccccc3)cc12`, the activation is 104% (active) and the normalized cell count came out at 126%.
As to `COc1ccc(N2CCN(C(=O)c3ccc4c(Cl)c5c(nc4c3)CCCC5)CC2)cc1`, the activation was 0% (inactive) and the normalized cell count came out at 94.9%.
For the compound `Cc1cccc(N(C(=O)Cc2cccs2)C(C(=O)NCc2ccco2)c2ccncc2)c1` (stereo unspecified), the activation is 107% (inactive) and the normalized cell count stood at 58.7%.
The matching figures for `CN1/C(=C\C=C2\N=C(c3ccc(F)cc3)OC2=O)C(C)(C)c2ccccc21`: 121% (active) and 53.1%.
`CCOC(=O)C(NC(=O)CC(C)C)(Nc1sc2c(c1C(N)=O)CCCC2)C(F)(F)F` (stereo unspecified): the activation is 450% (active) and the normalized cell count stood at 72.9%.
For the compound `CCc1ccc(NC(=O)Nc2ccncc2)cc1`, the activation was 268% (active) and the normalized cell count was 67.1%.
Turning to `CCCc1nc2c([nH]1)C(c1cccnc1)C(C#N)=C(N)O2` (stereo unspecified), the activation was -6.67% (inactive) and the normalized cell count was 147%.
The matching figures for `COC(=O)c1[nH]c2ccccc2c1NC(=O)CN1CCCc2ccccc21`: 209% (active) and 75.4%.
The matching figures for `COc1cc(NC(=O)Nc2ccc(C)cc2)cc([N+](=O)[O-])c1`: -6.45% (inactive) and 133%.
On the same counts, the results for `Cc1nn2c3cc(N4CCOCC4)ccc3nc2c2ccccc12` are 63.5% (inactive) and 79.7%.
Turning to `Cc1nc(SCc2ccc(F)cc2)c([N+](=O)[O-])[nH]1`, the activation is 9.09% (inactive) and the normalized cell count was 97.3%.
On the same counts, the results for `Cc1cccc(CSc2nnc(Cn3c(=O)sc4ccccc43)n2C)c1` are -50% (inactive) and 79.6%.
On the same counts, the results for `COc1cc(NC(=S)NCCSc2ccc(C)cc2)cc(OC)c1` are -3.12% (inactive) and 116%.
The matching figures for `Cc1ccc(NC(=O)c2ccn(C(=O)Nc3ccccc3)n2)c(C)c1`: 0% (inactive) and 123%.
Take `CCOC(=O)c1c(NC(=O)c2ccc(Br)o2)sc2c1CCCC2`: the activation was -3.7% (inactive) and the normalized cell count was found to be 119%.
The matching figures for `COc1ccc(OC(C)C(=O)Nc2cccnc2)cc1` (stereo unspecified): -8.57% (inactive) and 50%.
The matching figures for `O=C(CCCN1C(=O)/C(=C/c2ccco2)SC1=S)Nc1ccccc1`: 0% (inactive) and 158%.
On the same counts, the results for `CCCn1c(=S)[nH]c2ccc(C(F)(F)F)cc21` are 205% (active) and 78%.
In the case of `CCC1SC(CC)C(=O)N(CC(=O)NC2CCCCC2)C1=O` (stereo unspecified), the activation is -8.33% (inactive) and the normalized cell count was determined as 80.9%.
Consider `Cn1nccc1CNC(=O)c1ccnn1C`, for which the activation was 7.69% (inactive) and the normalized cell count came to 127%.
With `CCn1c(SCC(=O)Nc2nccs2)nnc1-c1ccco1`, the activation was 0% (inactive) and the normalized cell count is 131%.
The matching figures for `COC(=O)[C@H]1Cc2cnoc2C[C@]1(C)C(=O)O`: 0% (inactive) and 176%.
